Rows were chosen to be rich in hits. Some 0.91% of all compounds tested hit in one or more screens of this group.
TbHK1 inh: T. brucei hexokinase 1 inhibition. recombinant TbHK1, G6PDH-coupled NADH A340. inhibition, % at 10 µM. AID 1430. hit rate 0.11% among 220,000;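 active means inhibition of 50% or more in the single-dose primary screen; inactive means inhibition below 50%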
G6PDH counter: L. mesenteroides G6PDH inhibition counter-screen | AID 1020 | hit rate 0.12% among 200,000 | Purified L. mesenteroides G6PDH, diaphorase/resazurin coupled fluorescence, 45 min | inhibition, % at 5 µM; in the data active means inhibition above about 50%
DTT redox prof: compounds producing H2O2 with reducing agent – biochemical, NIH compound library profiling, artefact control for MLSCN library redox annotation, primary screen | DTT-dependent redox cycling H2O2, phenol red/HRP absorbance; 100% = 100 µM peroxide control, 0% = buffer | activation, % at 10 µM | hit rate 0.03% among 200,000;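 active means activation of at least 50% relative to the plate's high and low controls in the primary single-dose screen; inactive means activation below 50%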;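 further: compound incubated with DTT at 0.8 mM final as the reducing agent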
PMI act: activators of human phosphomannose isomerase | P34949 | purified human PMI, coupled resazurin fluorescence, 20 min; active compounds read high; 1 = vehicle control, 0 substrate-free wells | activation factor at 20 µM | hit rate 0.005% among 190,000;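 active means activation factor of 2 or more at 20 µM, relative to plate controls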
p97 inhibitor: human p97 ATPase inhibition. P55072. recombinant p97 ATPase, Kinase-Glo ATP luminescence, 3 h. inhibition, % at 8 µM. hit rate 0.42% among 220,000; in the data active means inhibition above about 15%;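 further: 0% = DMSO vehicle and 100% = wells lacking enzyme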
Target sequence (P55072 whole entry, looked up): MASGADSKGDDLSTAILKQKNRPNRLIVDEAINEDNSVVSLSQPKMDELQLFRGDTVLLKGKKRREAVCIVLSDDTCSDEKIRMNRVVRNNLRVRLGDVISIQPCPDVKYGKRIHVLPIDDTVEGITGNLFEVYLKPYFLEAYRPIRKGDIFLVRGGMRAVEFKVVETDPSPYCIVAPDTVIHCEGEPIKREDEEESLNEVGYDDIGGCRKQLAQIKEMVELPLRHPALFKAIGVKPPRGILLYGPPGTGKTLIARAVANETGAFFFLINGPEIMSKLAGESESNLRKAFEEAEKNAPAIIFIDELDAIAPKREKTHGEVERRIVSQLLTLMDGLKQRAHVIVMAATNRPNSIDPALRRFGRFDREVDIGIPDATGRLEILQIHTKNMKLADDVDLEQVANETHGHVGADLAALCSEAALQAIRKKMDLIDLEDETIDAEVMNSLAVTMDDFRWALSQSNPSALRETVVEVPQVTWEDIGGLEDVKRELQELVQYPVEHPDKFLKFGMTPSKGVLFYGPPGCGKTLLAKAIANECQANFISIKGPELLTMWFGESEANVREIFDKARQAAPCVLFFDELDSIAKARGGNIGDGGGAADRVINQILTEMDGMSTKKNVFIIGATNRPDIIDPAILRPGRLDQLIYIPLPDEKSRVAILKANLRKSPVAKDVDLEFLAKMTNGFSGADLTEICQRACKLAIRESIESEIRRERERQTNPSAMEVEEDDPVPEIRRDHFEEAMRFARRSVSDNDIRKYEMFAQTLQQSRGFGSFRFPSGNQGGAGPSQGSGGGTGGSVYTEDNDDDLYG
PMI act hi M6P: increases human PMI activity with near-saturating mannose 6-phosphate. coupled PMI enzyme assay, resazurin fluorescence, 20 min; active compounds read high; 1 = untreated enzyme, 0 = substrate-free blank. activation factor at 20 µM. hit rate 0.34% among 190,000. AID 1216;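 active means activation factor of 2 or more at 20 µM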
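Material: human phosphomannose isomerase with PGI, G6PDH, diaphorase coupling enzymes; amount: PMI at 15 ng/mL final; also added: Mannose-6-phosphate 1.0 mM (near-saturating) plus 0.22 mM NADP+; incubation: enzyme reaction with compound 20 min at room temperature; signal: resorufin fluorescence (Ex 544/Em 590 nm) from resazurin via diaphorase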
p97 inh conf: confirmation of human p97 ATPase inhibitors | shares compounds with p97 inhibitor | recombinant p97 ATPase, Kinase-Glo ATP luminescence | inhibition, % at 8 µM | hit rate 44% among 760;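 active means percent inhibition of p97 ATPase above a set limit, the primary screen's mean plus 3 SD, cut at about 15% in these data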;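 further: 0% = DMSO wells and 100% = wells lacking p97 protein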
* marks the source's active call; other numbers are inactive results; . = no result given.

SMILES	TbHK1 inh	G6PDH counter	DTT redox prof	PMI act	p97 inhibitor	PMI act hi M6P	p97 inh conf
S=C(Nc1cccnc1)Nc1cccc2cnccc12	3.7	41.4	0.1	0.5	9.4	1	.
N#Cc1c(-c2ccccc2)c(-c2ccccc2)nn(CC(=O)NNC(=O)Nc2ccc(Cl)cc2)c1=O	-6.3	.	.	.	31.4*	.	26.8*
COc1cc(NC(=O)COC(=O)CSc2cc(C)ccc2C)c(C)cc1[N+](=O)[O-]	-0.6	-6.6	0.2	0.9	-0.9	1	.
Oc1[nH]c2ccc(Br)cc2c1N=NC(=S)Nc1ccc(F)cc1	-16.9	.	.	.	2.8	.	.
CCc1cccc(NC(=O)C2CCCC2)c1	-1.6	-0.5	0.9	1	-4.9	1	.
Cc1cc(C)n2nc(SC(C)C(=O)Nc3ccc(Cl)cn3)nc2n1 (stereo not given)	-0.9	3.5	0.0	0.8	3.7	0.8	.
COc1cccc(CC(=S)N2CCOCC2)c1	33.9	24.3	-0.2	0.8	15.7*	0.9	7.9
Cc1cc(-c2n[nH]c(=S)n2/N=C/C=C/c2ccco2)n[nH]1	-62.2	.	.	.	24.2*	.	9.2
CCN1CCN(C(=O)c2ccccc2NS(=O)(=O)c2ccc(Cl)cc2)CC1	-1.0	2.1	-3.0	1.1	2.5	1	.
COc1ccc(OC)c2sc(NC(=O)CCS(=O)(=O)c3ccccc3)nc12	-6.7	.	-3.6	.	18.9*	.	25.3*
O=C(COC(=O)c1ccc2c(c1Cl)C(=O)c1ccccc1C2=O)NC1CCCCC1	-3.5	22.0	1.4	1.4	9.5	1.3	.
Cc1cc(SCC(=O)Nc2ccc(O)cc2)n2nc(C)c(-c3ccccc3)c2n1	-11.8	.	.	.	24.1*	.	7.5
O=[n+]1c2c(n([O-])c3ccccc31)CCCC2	-24.7	21.4	0.0	1	14.9*	1	4.2
Cc1ccc(NC(=O)CN2C(=O)N/C(=C/c3cccn3-c3ccc(C(=O)O)cc3)C2=O)cc1	0.4	-9.0	-0.2	1.1	17.1*	0.9	31.6*
Clc1cccc(N/N=C/c2ccncc2)c1	-38.5	-12.9	-0.3	1.1	2.9	1.2	.
C#CCOCCOCCOCCNc1nc(N2CCN(C(=O)[C@H](Cc3ccc(O)cc3)n3cc([C@@H](N)CC(C)C)nn3)CC2)nc(N2CCN(C(=O)[C@H](Cc3cc4ccccc4[nH]3)n3cc([C@@H](N)CC(C)C)nn3)CC2)n1	-8.2	-2.1	-1.4	1.2	20.2*	1.3	12.8
CCn1nc(CC(=O)Nc2nnc(CC(=O)N3CCOCC3)s2)c2ccccc2c1=O	3.0	2.1	1.6	0.9	19.9*	1	8.0
Cc1cccc(NC(=O)c2sc(NC(=O)c3ccco3)c(C#N)c2C)c1C	0.2	4.3	0.1	0.9	15.6*	0.9	9.6
Cc1ccc2sc(C)[n+](CCC(C)S(=O)(=O)[O-])c2c1 (stereo not given)	38.3	-7.1	-0.3	1	6.0	1.1	.
COc1cccc(Nc2ccccc2C(=O)O)c1	2.4	4.0	-0.9	1.1	16.2*	1	4.8
Cc1ccccc1NNC(=O)C(=O)NNc1ccccc1C	0.8	.	.	.	-3.6	.	.
C=CCOc1ccc(CNCCc2ccc(S(N)(=O)=O)cc2)cc1	4.5	3.8	-1.2	1.2	5.8	1.2	.
COc1ccccc1C(=O)Oc1cc(N)n(S(=O)(=O)c2ccc(C)cc2)n1	-0.6	3.0	0.0	0.9	28.9*	0.9	39.4*
O=c1cc(-c2ccccc2)[nH]n1-c1nc2ccccc2[nH]1	-1.7	22.1	0.5	1	-2.1	1	.
CCOC(=O)N1CCC(=NNc2ccnc3cc(Cl)ccc23)CC1	-10.5	1.6	0.0	1.6	-3.3	1.5	.
SMILES	TbHK1 inh	G6PDH counter	DTT redox prof	PMI act	p97 inhibitor	PMI act hi M6P	p97 inh conf
O=S(=O)(CC(O)COc1ccccc1Cl)c1ccccc1 (stereo not given)	13.2	1.9	1.7	1.1	-10.4	0.9	.
COc1ccc(/C=N/Nc2nnc(-c3ccccc3)c(=O)[nH]2)cc1	-8.3	-8.1	0.5	0.8	17.0*	0.9	37.9*
N#CC1=C(N)c2ccccc2CC12CCCCC2	-8.7	4.4	0.2	0.9	-3.5	0.9	.
O=C(CCl)Nc1ccccc1C(=O)NCc1ccccc1	-0.4	0.2	-2.1	1.1	18.3*	1.1	15.9*
O=C1/C(=C/C=C/c2ccco2)SC(=S)N1c1ccc(O)cc1	16.7	.	.	.	58.1*	.	31.1*
CCC1(C)Cc2c(C#N)c(N)n(-c3ccccc3)c(=S)c2CO1 (stereo not given)	-2.8	19.4	-0.5	1.2	6.1	0.7	.
COc1cc(NC(=S)NC2CC(C)(C)NC(C)(C)C2)c(OC)cc1Cl	3.2	3.6	-0.8	1	-1.2	0.9	.
CC(C)(C)N1C(=O)Cc2c1nc(N)c1c(N)nc(N3CCCCC3CO)c(C#N)c21 (stereo not given)	-11.0	46.4	2.3	0.2	27.7*	0.3	35.5*
Cc1nn(-c2cccc(Cl)c2)c2c1C(c1cccnc1)C(C#N)=C(N)O2 (stereo not given)	-0.1	4.9	3.6	1.3	16.3*	1	9.4
O=C1NN(c2ccc(F)c(Cl)c2)C(=O)/C1=C\c1cccc(OC(=O)c2cccs2)c1	-0.1	0.4	0.7	1.1	16.3*	1.1	14.6
O=C(CN1C(=O)CSc2ccccc21)N/N=C/c1ccco1	-5.9	.	.	.	1.5	.	.
COc1ccccc1C(=O)N(CCC1CCCN1C)c1nc2ccccc2s1 (stereo not given)	2.2	0.9	-0.8	1	3.0	1	.
CN(C)S(=O)(=O)c1cccc(NC(=O)c2cc(-c3cccs3)nn2-c2ccccc2)c1	-6.8	13.1	0.2	1	25.9*	1	5.5
Cc1cccc(NC(=O)C2C(c3ccccc3)C2(Cl)Cl)c1 (stereo not given)	3.9	7.0	-0.3	0.8	18.6*	0.8	36.9*
O=C(Nc1ccc(Br)c2ccccc12)c1ccc2ccccc2c1O	-21.5	.	.	.	18.6*	.	24.1*
C=CCOc1ccc(C2CC(C)=NN2c2ccccc2)cc1 (stereo not given)	1.3	2.4	-0.1	1	2.4	1	.
COc1cc2c(C#N)c(N3CCCC3)nc(N)c2c(N)n1	-7.5	.	.	.	26.1*	.	3.9
Cc1ccc(S(=O)(=O)Nc2nc3c(s2)C(=O)CC(C)(C)C3)cc1	-41.4	12.8	-1.2	1.1	15.5*	1	4.8

Screening results deposited in PubChem by several laboratories.
